From ChEMBL document CHEMBL1154448, “Thiazolyl/oxazolyl formazanyl indoles as potent anti-inflammatory agents” (Eur J Med Chem, 2008)

Columns and labels:
[1] = Acute toxicity in ip dosed albino mouse assessed as mortality after 24 hrs; format: organism-based; conditions: in vivo, read-out: ALD50
Method in brief: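 Albino mice of either sex (20-28 g), separate groups given graded intraperitoneal doses; percent mortality recorded 24 h after dosing; approximate 50% lethal dose (ALD50) calculated by the method of Smith.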

Rattus norvegicus [2] = experiment: Antiinflammatory activity in Albino rat assessed as inhibition of carrageenan-induced paw edema at 100 mg/kg, po administered 1 hr before carrageenan challenge by micro-pipette method relative to control; format: functional; set-up: scale not given: the % may be the effect or the level left
Method in brief: (§1)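 Rats of either sex, 75-125 g, in groups of 6 (one control group). Compounds were suspended in gum acacia and given orally 1 h before carrageenin. Foot volume was measured by micro-pipette before and at 1 and 3 h after carrageenin. % activity was calculated from the mean oedema volumes of treated (Vt) and control (Vc) groups.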

Mus musculus [3] = experiment: Analgesic activity in mouse assessed as protection against phenylquinone-induced writhes at 25 mg/kg, po administered 1 hr before phenylquinone challenge relative to control; format: functional
Method in brief: (§2)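 Mice in groups of 5 were dosed orally and, 1 h later, injected i.p. with 0.25 mL of 0.02% phenylquinone in 5% ethanol. Writhes per mouse were counted for 5 min, between 5 and 10 min after the irritant. % protection = (1 − mean writhes in test group / mean writhes in control group) × 100.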

Mus musculus [4] = experiment: Analgesic activity in mouse assessed as protection against phenylquinone-induced writhes at 100 mg/kg, po administered 1 hr before phenylquinone challenge relative to control; format: functional; method in brief: as §2
Rattus norvegicus [5] = experiment: Antiinflammatory activity in Albino rat assessed as inhibition of carrageenan-induced paw edema at 25 mg/kg, po administered 1 hr before carrageenan challenge by micro-pipette method relative to control; format: functional; set-up: scale not given: the % may be the effect or the level left; method in brief: as §1
Rattus norvegicus [6] = experiment: Antiinflammatory activity in Albino rat assessed as inhibition of carrageenan-induced paw edema at 50 mg/kg, po administered 1 hr before carrageenan challenge by micro-pipette method relative to control; format: functional; set-up: scale not given: the % may be the effect or the level left; method in brief: as §1
Mus musculus [7] = experiment: Analgesic activity in mouse assessed as protection against phenylquinone-induced writhes at 50 mg/kg, po administered 1 hr before phenylquinone challenge relative to control; format: functional; method in brief: as §2
[8] = Toxicity in ip dosed Albino rat assessed as ulcerogenic activity after 8 hrs; format: organism-based; conditions: in vivo, read-out: UD50
Method in brief: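 Adult albino rats of either sex, in groups of 10, non-pregnant, fasted 24 h with water allowed. Drugs were given i.p. and animals killed 8 h later. Stomach, duodenum and jejunum were examined with a hand lens for epithelial shedding, red spots or bleeding, and erosion or ulceration. Any one sign was scored as ulcerogenic. Result reported as UD50.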

## Cc1[nH]c2ccccc2c1/C=N/c1nc(-c2c(-c3ccc(Cl)cc3)[nH]c3ccccc23)cs1
[1]
  LD50 at 24 h: > 1000 mg/kg
Rattus norvegicus [2]
  Activity: 68.2%
Mus musculus [3]
  Activity: 35.1%
Mus musculus [4]
  Activity: 64.6%
Rattus norvegicus [5]
  Activity: 36.4%
Rattus norvegicus [6]
  Activity: 53.3%
Mus musculus [7]
  Activity: 51.4%
[8]
  TD50 at 8 h: 200 mg/kg

## Cc1[nH]c2ccccc2c1/C=N/c1nc(-c2c(-c3ccc(Cl)cc3)[nH]c3ccccc23)co1
[1]
  LD50 at 24 h: > 800 mg/kg
Rattus norvegicus [6]
  Activity: 21.3%
Mus musculus [7]
  Activity: 19.9%

## COc1ccc(/N=N/C(=N\c2nc(-c3c(-c4ccc(Cl)cc4)[nH]c4ccccc34)cs2)c2c(-c3ccccc3)[nH]c3ccccc23)cc1
[1]
  LD50 at 24 h: > 800 mg/kg
Rattus norvegicus [6]
  Activity: 11.5%
Mus musculus [7]
  Activity: 10.5%

## Clc1ccc(-c2[nH]c3ccccc3c2-c2coc(/N=C/c3c[nH]c4ccccc34)n2)cc1
[1]
  LD50 at 24 h: > 800 mg/kg
Rattus norvegicus [6]
  Activity: 22.7%
Mus musculus [7]
  Activity: 20.9%

## CCc1[nH]c2ccccc2c1C(=N/c1nc(-c2c(-c3ccc(Cl)cc3)[nH]c3ccccc23)cs1)/N=N/c1ccc(OC)cc1
[1]
  LD50 at 24 h: > 800 mg/kg
Rattus norvegicus [6]
  Activity: 13.5%
Mus musculus [7]
  Activity: 12.3%

## Clc1ccc(/N=N/C(=N\c2nc(-c3c(-c4ccc(Cl)cc4)[nH]c4ccccc34)cs2)c2c(-c3ccccc3)[nH]c3ccccc23)cc1
[1]
  LD50 at 24 h: > 800 mg/kg
Rattus norvegicus [6]
  Activity: 23.1%
Mus musculus [7]
  Activity: 21.9%

## Clc1ccc(/N=N/C(=N\c2nc(-c3c(-c4ccc(Cl)cc4)[nH]c4ccccc34)cs2)c2c[nH]c3ccccc23)cc1
[1]
  LD50 at 24 h: > 800 mg/kg
Rattus norvegicus [6]
  Activity: 9.6%
Mus musculus [7]
  Activity: 8.5%

## CCc1[nH]c2ccccc2c1C(=N/c1nc(-c2c(-c3ccc(Cl)cc3)[nH]c3ccccc23)cs1)/N=N/c1ccc(Cl)cc1
[1]
  LD50 at 24 h: > 800 mg/kg
Rattus norvegicus [6]
  Activity: 17.3%
Mus musculus [7]
  Activity: 16.2%

## COc1ccc(/N=N/C(=N\c2nc(-c3c(-c4ccc(Cl)cc4)[nH]c4ccccc34)co2)c2c[nH]c3ccccc23)cc1
[1]
  LD50 at 24 h: > 800 mg/kg
Rattus norvegicus [6]
  Activity: 20.6%
Mus musculus [7]
  Activity: 19.2%

## COc1ccc(/N=N/C(=N\c2nc(-c3c(-c4ccc(Cl)cc4)[nH]c4ccccc34)co2)c2c(-c3ccccc3)[nH]c3ccccc23)cc1
[1]
  LD50 at 24 h: > 800 mg/kg
Rattus norvegicus [6]
  Activity: 17.6%
Mus musculus [7]
  Activity: 15.2%

## CCCCC1C(=O)N(c2ccccc2)N(c2ccccc2)C1=O [PHENYLBUTAZONE]
Rattus norvegicus [2]
  Activity: 65.4%
Mus musculus [3]
  Activity: 13.7%
Mus musculus [4]
  Activity: 62.3%
Rattus norvegicus [5]
  Activity: 15.2%
Rattus norvegicus [6]
  Activity: 38.8%
Mus musculus [7]
  Activity: 37.2%
[8]
  TD50 at 8 h: 66.7 mg/kg

## Clc1ccc(-c2[nH]c3ccccc3c2-c2csc(/N=C/c3c[nH]c4ccccc34)n2)cc1
[1]
  LD50 at 24 h: > 800 mg/kg
Rattus norvegicus [6]
  Activity: 31.8%
Mus musculus [7]
  Activity: 30.6%

## Clc1ccc(-c2[nH]c3ccccc3c2-c2csc(/N=C/c3c(-c4ccccc4)[nH]c4ccccc34)n2)cc1
[1]
  LD50 at 24 h: 800 mg/kg
Rattus norvegicus [6]
  Activity: 19.7%

## CCc1[nH]c2ccccc2c1C(=N/c1nc(-c2c(-c3ccc(Cl)cc3)[nH]c3ccccc23)co1)/N=N/c1ccc(OC)cc1
[1]
  LD50 at 24 h: > 800 mg/kg
Rattus norvegicus [6]
  Activity: 25.2%
Mus musculus [7]
  Activity: 23.9%

## CCc1[nH]c2ccccc2c1/C=N/c1nc(-c2c(-c3ccc(Cl)cc3)[nH]c3ccccc23)cs1
[1]
  LD50 at 24 h: > 800 mg/kg
Rattus norvegicus [6]
  Activity: 25.8%
Mus musculus [7]
  Activity: 23.2%

## CCc1[nH]c2ccccc2c1/C=N/c1nc(-c2c(-c3ccc(Cl)cc3)[nH]c3ccccc23)co1
[1]
  LD50 at 24 h: > 800 mg/kg
Rattus norvegicus [6]
  Activity: 17.3%
Mus musculus [7]
  Activity: 16.2%

## Clc1ccc(/N=N/C(=N\c2nc(-c3c(-c4ccc(Cl)cc4)[nH]c4ccccc34)co2)c2c(-c3ccccc3)[nH]c3ccccc23)cc1
[1]
  LD50 at 24 h: > 800 mg/kg
Rattus norvegicus [6]
  Activity: 27.9%
Mus musculus [7]
  Activity: 26.3%

## Cc1[nH]c2ccccc2c1C(=N/c1nc(-c2c(-c3ccc(Cl)cc3)[nH]c3ccccc23)cs1)/N=N/c1ccc(Cl)cc1
[1]
  LD50 at 24 h: > 800 mg/kg
Rattus norvegicus [6]
  Activity: 21.2%
Mus musculus [7]
  Activity: 19.8%

## Clc1ccc(-c2[nH]c3ccccc3c2-c2coc(/N=C/c3c(-c4ccccc4)[nH]c4ccccc34)n2)cc1
[1]
  LD50 at 24 h: > 800 mg/kg
Rattus norvegicus [6]
  Activity: 25.3%
Mus musculus [7]
  Activity: 23.7%

## COc1ccc(/N=N/C(=N\c2nc(-c3c(-c4ccc(Cl)cc4)[nH]c4ccccc34)cs2)c2c[nH]c3ccccc23)cc1
[1]
  LD50 at 24 h: > 800 mg/kg
Rattus norvegicus [6]
  Activity: 19.2%
Mus musculus [7]
  Activity: 18.8%

## CCc1[nH]c2ccccc2c1C(=N/c1nc(-c2c(-c3ccc(Cl)cc3)[nH]c3ccccc23)co1)/N=N/c1ccc(Cl)cc1
[1]
  LD50 at 24 h: > 800 mg/kg
Rattus norvegicus [6]
  Activity: 23.5%
Mus musculus [7]
  Activity: 21.5%

## Clc1ccc(/N=N/C(=N\c2nc(-c3c(-c4ccc(Cl)cc4)[nH]c4ccccc34)co2)c2c[nH]c3ccccc23)cc1
[1]
  LD50 at 24 h: > 800 mg/kg
Rattus norvegicus [6]
  Activity: 16.2%
Mus musculus [7]
  Activity: 14.7%

## COc1ccc(/N=N/C(=N\c2nc(-c3c(-c4ccc(Cl)cc4)[nH]c4ccccc34)co2)c2c(C)[nH]c3ccccc23)cc1
[1]
  LD50 at 24 h: > 800 mg/kg
Rattus norvegicus [6]
  Activity: 19.1%
Mus musculus [7]
  Activity: 17.8%

## Cc1[nH]c2ccccc2c1C(=N/c1nc(-c2c(-c3ccc(Cl)cc3)[nH]c3ccccc23)co1)/N=N/c1ccc(Cl)cc1
[1]
  LD50 at 24 h: > 800 mg/kg
Rattus norvegicus [6]
  Activity: 22.1%
Mus musculus [7]
  Activity: 21.2%

## COc1ccc(/N=N/C(=N\c2nc(-c3c(-c4ccc(Cl)cc4)[nH]c4ccccc34)cs2)c2c(C)[nH]c3ccccc23)cc1
[1]
  LD50 at 24 h: > 800 mg/kg
Rattus norvegicus [6]
  Activity: 15.4%
Mus musculus [7]
  Activity: 13.7%
